The values below come from ChEMBL document CHEMBL1125384, “Inhibitors of sterol synthesis. 3 beta,25-dihydroxy-5 alpha-cholest-8(14)-en-15-one, an active metabolite of 3 beta-hydroxy-5 alpha-cholest-8(14)-en-15-one” (J Med Chem, 1992).

In assay [1] the target is T1, 3-hydroxy-3-methylglutaryl-coenzyme A reductase (Homo sapiens) (UniProt P04035).
T1 sequence (whole entry): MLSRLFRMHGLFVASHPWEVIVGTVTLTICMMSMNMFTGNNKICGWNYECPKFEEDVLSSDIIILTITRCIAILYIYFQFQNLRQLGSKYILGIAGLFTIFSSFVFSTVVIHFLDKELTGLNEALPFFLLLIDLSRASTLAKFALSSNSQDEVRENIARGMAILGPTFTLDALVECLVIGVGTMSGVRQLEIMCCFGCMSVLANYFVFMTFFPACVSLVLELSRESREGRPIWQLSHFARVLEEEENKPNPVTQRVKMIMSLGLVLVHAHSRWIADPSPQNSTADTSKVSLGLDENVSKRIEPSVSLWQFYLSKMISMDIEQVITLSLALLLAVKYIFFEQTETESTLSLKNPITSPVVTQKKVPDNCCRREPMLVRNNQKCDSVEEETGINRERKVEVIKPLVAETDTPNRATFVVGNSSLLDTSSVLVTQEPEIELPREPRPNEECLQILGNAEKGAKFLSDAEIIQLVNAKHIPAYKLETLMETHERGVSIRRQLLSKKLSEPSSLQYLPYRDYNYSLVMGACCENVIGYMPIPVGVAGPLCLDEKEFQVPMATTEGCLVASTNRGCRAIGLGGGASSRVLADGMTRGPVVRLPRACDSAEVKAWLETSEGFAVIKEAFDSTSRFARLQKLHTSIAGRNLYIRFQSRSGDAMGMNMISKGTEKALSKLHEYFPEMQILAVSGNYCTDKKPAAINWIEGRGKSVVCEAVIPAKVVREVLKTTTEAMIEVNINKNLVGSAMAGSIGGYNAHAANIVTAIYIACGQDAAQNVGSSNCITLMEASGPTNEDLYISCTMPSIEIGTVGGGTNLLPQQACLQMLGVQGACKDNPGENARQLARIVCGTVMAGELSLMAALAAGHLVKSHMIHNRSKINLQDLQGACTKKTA
Put plainly: % control of HMG-CoA reductase activity in CHO-K1 cells at a concentration of 0.25 uM. The format is cell-based. As to conditions: Cricetulus griseus. In short, it runs like this: (§1)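 CHO-K1 cells were exposed to the sterol at 0.0–2.5 μM. HMG-CoA reductase specific activity was measured in pmol min⁻¹ mg⁻¹ protein and expressed as % of the activity in sterol-free control cells. Assays were run in triplicate, with variation given as SD.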

Assay [2] addresses T1, 3-hydroxy-3-methylglutaryl-coenzyme A reductase (Homo sapiens). Put plainly: % control of HMG-CoA reductase activity in CHO-K1 cells at a concentration of 0.5 uM. The class given is cell-based. To be noted: Cricetulus griseus. Put shortly: as §1
Assay [3] has the same target. The experiment in a line: % control of HMG-CoA reductase activity in CHO-K1 cells at a concentration of 1.0 uM. The class given is cell-based. To be noted: Cricetulus griseus. Put shortly:
as §1

Assay [4] has the same target. Put plainly: % control of HMG-CoA reductase activity in CHO-K1 cells at a concentration of 2.5 uM. To be noted: Cricetulus griseus. The format is cell-based. In short, it runs like this:
as §1

Assay [5] addresses 3-hydroxy-3-methylglutaryl-coenzyme A reductase (Cricetulus griseus) (UniProt P00347). The experiment in a line: % control of HMG-CoA reductase activity in CHO-K1 cells at a concentration of 0.0 uM.
Assay [6] has the same target. Put plainly: % control of HMG-CoA reductase activity in CHO-K1 cells at a concentration of 0.1 uM.

3-hydroxy-3-methylglutaryl-coenzyme A reductase (Cricetulus griseus), sequence (P00347 whole entry, looked up): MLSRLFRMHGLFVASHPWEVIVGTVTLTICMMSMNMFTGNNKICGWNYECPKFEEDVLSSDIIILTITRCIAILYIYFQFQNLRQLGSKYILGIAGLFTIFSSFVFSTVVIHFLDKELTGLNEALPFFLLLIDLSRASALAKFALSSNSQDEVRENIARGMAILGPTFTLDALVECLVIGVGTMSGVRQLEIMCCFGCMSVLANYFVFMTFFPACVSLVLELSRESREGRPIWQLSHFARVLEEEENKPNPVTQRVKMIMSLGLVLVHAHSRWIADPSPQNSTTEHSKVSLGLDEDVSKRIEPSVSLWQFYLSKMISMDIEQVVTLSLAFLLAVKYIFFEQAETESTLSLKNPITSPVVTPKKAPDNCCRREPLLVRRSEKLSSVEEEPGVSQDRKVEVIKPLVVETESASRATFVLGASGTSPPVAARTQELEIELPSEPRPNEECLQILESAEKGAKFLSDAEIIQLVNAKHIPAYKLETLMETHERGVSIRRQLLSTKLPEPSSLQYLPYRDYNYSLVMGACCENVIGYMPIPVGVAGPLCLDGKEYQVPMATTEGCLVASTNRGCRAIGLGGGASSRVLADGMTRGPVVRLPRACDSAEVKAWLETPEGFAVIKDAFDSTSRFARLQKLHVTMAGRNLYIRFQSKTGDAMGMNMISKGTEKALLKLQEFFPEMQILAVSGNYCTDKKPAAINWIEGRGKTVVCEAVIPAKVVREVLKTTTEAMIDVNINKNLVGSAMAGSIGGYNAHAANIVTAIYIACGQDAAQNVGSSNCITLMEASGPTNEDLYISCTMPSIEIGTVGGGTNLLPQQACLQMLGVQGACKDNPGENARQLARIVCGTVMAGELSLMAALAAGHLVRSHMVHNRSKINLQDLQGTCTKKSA

For `CC(C)CCC[C@@H](C)[C@H]1CC(=O)C2=C3CC[C@H]4C[C@@H](O)CC[C@]4(C)[C@H]3CC[C@@]21C`, the Control in assay [1] was found to be 52.1%; in assay [2] it was 42.2%; in assay [3] it was 35.8%; in assay [4] it was 24.4%; in assay [5], 100%; in assay [6], 61.9%.
Regarding `C[C@H](CCCC(C)(C)O)C1CC(=O)C2=C3CCC4CC(O)CCC4(C)C3CCC21C` (some centres not stated), the Control in assay [1] was determined as 33.5%; in assay [2], 32.2%; in assay [3] it was 34.2%; in assay [4], 21.5%; in assay [5], 100%; in assay [6], 63.4%.
